According to PMC8419023 (Structure (London, England : 1993), 2021):
One block for each substance: values may come before it. No end group written: not given here.

Assays:
[1] = molecular target: CDK2-cyclin A (Homo sapiens, UniProt P20248+P24941); assay: GST pull down, CDK2-cyclin A; format: binding; details: 1 h, 4°C, SDS-PAGE, two experiments; for binding of GST-tagged Skp2 N-terminal fragments to CDK2-cyclin A^1−432: GST pull-down, Figure 4B; for binding of N-terminal deletions to GST:CDK2-cyclin A: GST CDK2-cyclin A^173−432 with Skp1-Skp2 deletions, Figure 1D
Procedure, shortened: (§1)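 Bacterially expressed proteins: CDK2 (1–298) as a GST fusion, cyclin A (1–432 or 173–432) as a 6XHis fusion. […] Incubated 1 h at 4 °C with mild agitation, washed three times in binding buffer, and bound material analysed by SDS-PAGE; repeated 2–3 times.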

[2] = system: cyclin A; assay: GST pull down, cyclin A in isolation; format: binding, human; details: HEPES pH 7.5; 1 h, 4°C; SDS-PAGE; two experiments; Figure 1C
Procedure, shortened: as §1

[3] = system: CDK2; assay: GST pull down, CDK2 in isolation; format: binding, human; details: HEPES pH 7.5; 1 h, 4°C; SDS-PAGE; two experiments; Figure 1C
[4] = system: CDK2-cyclin A; details: ref Ji et al., 2006; cited from earlier work
[5] = molecular target: CDK2-cyclin A (Surface 2, hydrophobic patch); assay: Fluorescence polarization displacement of FITC-p27^27−36 from CDK2-cyclin A; format: binding, human; details: 25 nM FITC-p27^27−36, CDK2-cyclin A 6.25 μM, HEPES pH 7.5, 30 min, N=4
[6] = system: CDK2-cyclin A^173−432; assay: Protein kinase assay, Bora^1−224 phosphorylation by CDK2-cyclin A; format: biochemical, human; details: 3 nM CDK2-cyclin A, 30°C, 30 min, Figure 7A

Substance: GST-Skp2^1−424: GST-tagged full-length Skp2
pull down of cyclin A in isolation [2]: could also pull down cyclin A in isolation | pull down of CDK2 in isolation [3]: not CDK2 in isolation

Substance: Skp2^17−43: GST-tagged Skp2 fragment 17–43 (ATSFTWGWDSSKTSELLSGMGVSALEK; also: GST-tagged (end not given here))
binding of GST-tagged Skp2 N-terminal fragments to CDK2-cyclin A^1−432 [1]: did not affect binding to CDK2-cyclin A

Substance: Skp2^Δ1−28: Skp2 with residues 1 to 28 deleted
binding of N-terminal deletions to GST:CDK2-cyclin A [1]: caused a decrease in CDK2-cyclin A binding

Substance: Skp2^28−43: GST-tagged Skp2 fragment 28–43 (KTSELLSGMGVSALEK; also: GST-tagged (end not given here))
binding of GST-tagged Skp2 N-terminal fragments to CDK2-cyclin A^1−432 [1]: did abolish binding

Substance: p21: CDK inhibitor p21
competition with the N-terminus of Skp2 [4]: compete with the N-terminus of Skp2 for binding to CDK2-cyclin A

Now from value to substance, other results behind:

binding of GST-tagged Skp2 N-terminal fragments to CDK2-cyclin A^1−432 [1]: A major loss of binding to CDK2-cyclin A
Substance: Skp2^1−29: GST-tagged Skp2 fragment 1–29 (MHRKHLQEIPDLSSNVATSFTWGWDSSKT; also: GST-tagged (end not given here))

binding of N-terminal deletions to GST:CDK2-cyclin A [1]: had no effect on CDK2-cyclin A binding
Substance: Skp2^Δ1−16: Skp2 with residues 1 to 16 deleted

IC50 ([5]; Figure 3E): 5.3 µM | IC50 ([5]; Figure 4F): 5.8 µM | concentration for complete inhibition of Bora phosphorylation ([6]; 10 μM Bora^1–224, 0.75 mM ATP [γ−^32P], pH 7.5, phosphoimager): 10 µM
Substance: Skp2^1−424: full-length Skp2 in complex with Skp1
inhibition of phosphorylation of RxL containing substrate (in words) ([6]; Bora^1–224): completely inhibit Bora phosphorylation in vitro in a manner dependent on its N-terminus
